# Measured values taken from PubChem BioAssay AID685 (PCMD, 2007).
# The campaign covered roughly 30,000 compounds. About 80 (0.3%) were called active.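 How the source made its calls: active means mutant and wild-type yeast strains alike exhibit over 30% growth inhibition; inconclusive means a strain exceeds 50% while the second remains under 30%; inactive means the rest.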 The entries come from a sample that favours actives as a whole.
# Assay: yeast growth toxicity, wild-type and mutant, primary screen, cytotoxicity control for eIF2B function restoration project, wild-type and eIF2Bepsilon R284H mutant, A595 (AID 685);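 further: 0% = untreated cell controls and 100% = YPD media blanks without cells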
# Details: A595 turbidity, 16 h, stronger effect = higher value, screened at 25 µM (by protocol)
# Method in brief: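 Schedule: 16 h growth with compound, 30 °C. System: yeast, wild-type or eIF2Bepsilon-R284H mutant. Doses: one dose, 25 µM compound[…]. Buffer or medium: YPD. Signal: turbidity measured as absorbance at 595 nm. Read-out basis: growth inhibition (%) versus cell controls and blanks.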
# [1] = S. cerevisiae eIF2Bepsilon-R284H mutant growth
Structure (SMILES),growth inhibition [1] [%],growth inhibition (S. cerevisiae wild-type growth)
CC(Oc1ccc(Cl)cc1)c1ccnn1S(C)(=O)=O (stereo not drawn),10.8,28.1% (inactive)
Cc1cccc(NC(=O)C2CCCN2S(=O)(=O)c2ccc(F)cc2)c1C (stereo not drawn),13.8,9.79% (inactive)
Cc1cccn2c(=O)c(/C=C(\C#N)S(=O)(=O)c3ccc(Cl)cc3)c(N3CCC(C(N)=O)CC3)nc12,0,7.31% (inactive)
Cc1ccc(OCC(=O)Nn2cnc3ccccc32)cc1,-33.3,-14% (inactive)
COC(=O)CNC(=O)c1ccccc1F,16.3,19.7% (inactive)
CCOC(=O)C1C(=O)NCC1c1ccccc1 (stereo not drawn),22.1,11.5% (inactive)
Cc1nnc(SCC(=O)NC(=O)NC2CCCC2)n1N,17.4,24.3% (inactive)
COc1ccc(-c2cc(C)nc3nc(N)nn23)cc1,13.3,1.72% (inactive)
CCCOc1ccc(C2NC(=O)NC(c3ccccc3)=C2C(C)=O)cc1OCC (stereo not drawn),7.89,4.64% (inactive)
OC(c1ccccc1)c1nccn1Cc1ccccc1 (stereo not drawn),6.98,31% (inactive)
Cn1c(N)c(C(=O)COC(=O)C23CC4CC(CC(C4)C2)C3)c(=O)n(C)c1=O,11.6,6.55% (inactive)
O=C(Nc1ccccc1-c1nnn(CC(=O)N2CCCc3ccccc32)n1)c1cccc(Cl)c1,4.35,-12.9% (inactive)
CCSc1ccccc1C(=O)NCc1ccc(OC)cc1,10.3,2.69% (inactive)
CCOC(=O)CSc1nc2ccc(C)cc2[nH]1,0,-5.43% (inactive)
Cc1ccccc1-c1nnc(SCC(=O)NCc2ccc3c(c2)OCO3)n1C,8.14,13.1% (inactive)
CN(Cc1ccccc1)C(=O)COc1ccccc1,16.7,1.03% (inactive)
Cc1ccoc1C(=O)Nc1cccc(Oc2ccccc2)c1,20,20.3% (inactive)
Cc1ccc(C(=O)CSc2nnc(Cn3nnc4ccccc43)n2C)cc1,3.7,16.7% (inactive)
COC(=O)COc1ccc(S(=O)(=O)N2CCOCC2)cc1,0,-24.2% (inactive)
COC(=O)c1c(C)c(C)nc(N)c1C#N,-9.52,-10.8% (inactive)
CCOC(=O)c1c(NC(=O)CSc2nnc(CNc3ccc(C)cc3C)o2)sc(C)c1C,25.9,25.9% (inactive)
Clc1cccc(N=C2NN=C(c3ccc4c(c3)OCCO4)CS2)c1,5.13,-0.77% (inactive)
O=C1CC(Sc2ncn[nH]2)C(=O)N1c1ccccc1 (stereo not drawn),56.8,43.7% (active)
CC1CCc2c(sc3nc4n(c(=O)c23)CCS4)C1 (stereo not drawn),15.4,36.9% (inactive)
